Activity calls are given as the source filed them. No rule for the calls is given here.
What was measured:
[1] = target: T1, Vascular endothelial growth factor receptor 2 (Homo sapiens, UniProt P35968); test: Inhibition of VEGFR2 assessed as [33Pi] incorporation by microplate scintillation counting in presence of 1 uM ATP
In short: (§1)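 Substrates: Poly(Glu,Tyr)4:1 for VEGFR2; Poly(Glu,Tyr) or Poly(Ala,Glu,Lys,Tyr) for INS-R; RBER-CHKtide or casein for PLK1. Incubated 30 °C, 80 min, stopped with 2% H3PO4. Singlicate; activity referenced to no-enzyme and no-inhibitor controls.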

[2] = target: Serine/threonine-protein kinase PLK1 (Homo sapiens, UniProt P53350); test: Inhibition of PLK1 assessed as [33Pi] incorporation by microplate scintillation counting in presence of 1 uM ATP
Serine/threonine-protein kinase PLK1, sequence (P53350 whole entry): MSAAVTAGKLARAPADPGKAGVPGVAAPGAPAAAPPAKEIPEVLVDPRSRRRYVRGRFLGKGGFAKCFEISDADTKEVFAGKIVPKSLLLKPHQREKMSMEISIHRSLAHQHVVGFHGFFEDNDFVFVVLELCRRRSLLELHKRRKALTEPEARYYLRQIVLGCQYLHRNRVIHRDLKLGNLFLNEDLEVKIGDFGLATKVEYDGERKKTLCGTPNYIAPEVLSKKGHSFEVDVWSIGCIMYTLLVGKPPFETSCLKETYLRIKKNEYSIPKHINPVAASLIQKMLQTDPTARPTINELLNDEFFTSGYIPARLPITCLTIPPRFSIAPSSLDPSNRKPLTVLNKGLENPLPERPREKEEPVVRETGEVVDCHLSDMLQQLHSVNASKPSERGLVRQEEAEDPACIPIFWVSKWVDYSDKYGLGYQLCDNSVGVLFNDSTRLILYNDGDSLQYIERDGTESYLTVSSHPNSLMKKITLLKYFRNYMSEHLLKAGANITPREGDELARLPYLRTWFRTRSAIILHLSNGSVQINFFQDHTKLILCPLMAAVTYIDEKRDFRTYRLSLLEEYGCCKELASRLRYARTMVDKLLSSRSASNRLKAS

Insulin receptor = Insulin receptor (Homo sapiens, UniProt P06213); test: Inhibition of INSR assessed as [33Pi] incorporation by microplate scintillation counting in presence of 1 uM ATP; in short: as §1
Insulin receptor, sequence (P06213 28-758 limits assumed): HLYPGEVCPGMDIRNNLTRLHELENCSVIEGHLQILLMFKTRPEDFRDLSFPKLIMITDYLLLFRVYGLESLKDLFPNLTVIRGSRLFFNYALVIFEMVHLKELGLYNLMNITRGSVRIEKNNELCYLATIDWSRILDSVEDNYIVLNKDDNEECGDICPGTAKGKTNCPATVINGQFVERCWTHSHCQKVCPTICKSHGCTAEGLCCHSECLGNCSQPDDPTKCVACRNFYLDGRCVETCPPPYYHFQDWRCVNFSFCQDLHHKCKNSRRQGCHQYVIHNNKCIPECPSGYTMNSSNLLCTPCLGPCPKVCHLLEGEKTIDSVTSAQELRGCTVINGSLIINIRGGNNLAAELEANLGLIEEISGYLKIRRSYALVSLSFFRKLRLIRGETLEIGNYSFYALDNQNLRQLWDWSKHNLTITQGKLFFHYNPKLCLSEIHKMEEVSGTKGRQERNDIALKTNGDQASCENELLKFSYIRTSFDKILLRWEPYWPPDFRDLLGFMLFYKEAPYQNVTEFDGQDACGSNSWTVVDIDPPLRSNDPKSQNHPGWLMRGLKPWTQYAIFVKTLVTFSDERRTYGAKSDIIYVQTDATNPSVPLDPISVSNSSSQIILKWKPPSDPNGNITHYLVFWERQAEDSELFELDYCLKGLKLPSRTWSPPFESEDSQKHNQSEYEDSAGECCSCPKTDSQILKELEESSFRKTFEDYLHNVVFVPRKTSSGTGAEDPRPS
Insulin receptor, sequence (P06213 763-1382 limits assumed): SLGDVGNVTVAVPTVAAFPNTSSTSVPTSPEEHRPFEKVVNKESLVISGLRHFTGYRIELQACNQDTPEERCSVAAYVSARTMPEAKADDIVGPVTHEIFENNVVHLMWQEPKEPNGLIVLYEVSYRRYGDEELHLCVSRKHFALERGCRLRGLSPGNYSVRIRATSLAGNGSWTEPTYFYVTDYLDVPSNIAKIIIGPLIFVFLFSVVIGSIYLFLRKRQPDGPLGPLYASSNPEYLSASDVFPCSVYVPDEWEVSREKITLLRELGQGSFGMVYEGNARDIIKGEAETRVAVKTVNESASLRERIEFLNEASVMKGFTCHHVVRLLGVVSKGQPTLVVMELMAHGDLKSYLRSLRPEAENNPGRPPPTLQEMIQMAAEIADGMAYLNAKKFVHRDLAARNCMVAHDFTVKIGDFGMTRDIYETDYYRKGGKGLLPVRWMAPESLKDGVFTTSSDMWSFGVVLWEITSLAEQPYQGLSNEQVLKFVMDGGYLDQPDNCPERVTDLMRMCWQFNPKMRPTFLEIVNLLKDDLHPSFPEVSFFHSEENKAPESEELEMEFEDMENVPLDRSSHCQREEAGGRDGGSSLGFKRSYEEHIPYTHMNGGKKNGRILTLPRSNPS

NCI60 = test: Antiproliferative activity against human NCI60 cells at 10 uM after 48 hrs by sulforhodamine B assay; format: functional, cell-based
In short: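 NCI 60-cell-line prescreen with compound given once at 10 μM. Cells grown in RPMI 1640 with 5% FBS and 2 mM L-glutamine, plated 24 h before dosing, then exposed 48 h at 37 °C. Fixed with cold TCA, stained with SRB, absorbance read at 515 nm, and percent growth taken relative to time-zero and control wells.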

IGROV-1 = test: Growth inhibition of human IGROV1 cells after 48 hrs by sulforhodamine B assay; format: functional; settings: IGROV-1, 48 h
In short: (§2)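 NCI SRB assay with five drug concentrations, top concentration 100 μM, 48 h exposure at 37 °C in RPMI 1640/5% FBS. GI50 is the concentration giving [(Ti−Tz)/(C−Tz)]×100 = 50. Values are means of two independent runs on different dates, each run in duplicate.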

CAKI-1 = test: Growth inhibition of human Caki1 cells after 48 hrs by sulforhodamine B assay; format: functional; settings: CAKI-1, 48 h; in short: as §2
UACC-257 = test: Growth inhibition of human UACC257 cells after 48 hrs by sulforhodamine B assay; format: functional; settings: UACC-257, 48 h; in short: as §2
[3] = target: T1, Vascular endothelial growth factor receptor 2; test: Inhibition of VEGFR2 in HUE cells assessed as inhibition of VEGF-induced autophosphorylation treated for 90 mins before VEGF challenge by ELISA; format: cell-based

T1 sequence (P35968 whole entry): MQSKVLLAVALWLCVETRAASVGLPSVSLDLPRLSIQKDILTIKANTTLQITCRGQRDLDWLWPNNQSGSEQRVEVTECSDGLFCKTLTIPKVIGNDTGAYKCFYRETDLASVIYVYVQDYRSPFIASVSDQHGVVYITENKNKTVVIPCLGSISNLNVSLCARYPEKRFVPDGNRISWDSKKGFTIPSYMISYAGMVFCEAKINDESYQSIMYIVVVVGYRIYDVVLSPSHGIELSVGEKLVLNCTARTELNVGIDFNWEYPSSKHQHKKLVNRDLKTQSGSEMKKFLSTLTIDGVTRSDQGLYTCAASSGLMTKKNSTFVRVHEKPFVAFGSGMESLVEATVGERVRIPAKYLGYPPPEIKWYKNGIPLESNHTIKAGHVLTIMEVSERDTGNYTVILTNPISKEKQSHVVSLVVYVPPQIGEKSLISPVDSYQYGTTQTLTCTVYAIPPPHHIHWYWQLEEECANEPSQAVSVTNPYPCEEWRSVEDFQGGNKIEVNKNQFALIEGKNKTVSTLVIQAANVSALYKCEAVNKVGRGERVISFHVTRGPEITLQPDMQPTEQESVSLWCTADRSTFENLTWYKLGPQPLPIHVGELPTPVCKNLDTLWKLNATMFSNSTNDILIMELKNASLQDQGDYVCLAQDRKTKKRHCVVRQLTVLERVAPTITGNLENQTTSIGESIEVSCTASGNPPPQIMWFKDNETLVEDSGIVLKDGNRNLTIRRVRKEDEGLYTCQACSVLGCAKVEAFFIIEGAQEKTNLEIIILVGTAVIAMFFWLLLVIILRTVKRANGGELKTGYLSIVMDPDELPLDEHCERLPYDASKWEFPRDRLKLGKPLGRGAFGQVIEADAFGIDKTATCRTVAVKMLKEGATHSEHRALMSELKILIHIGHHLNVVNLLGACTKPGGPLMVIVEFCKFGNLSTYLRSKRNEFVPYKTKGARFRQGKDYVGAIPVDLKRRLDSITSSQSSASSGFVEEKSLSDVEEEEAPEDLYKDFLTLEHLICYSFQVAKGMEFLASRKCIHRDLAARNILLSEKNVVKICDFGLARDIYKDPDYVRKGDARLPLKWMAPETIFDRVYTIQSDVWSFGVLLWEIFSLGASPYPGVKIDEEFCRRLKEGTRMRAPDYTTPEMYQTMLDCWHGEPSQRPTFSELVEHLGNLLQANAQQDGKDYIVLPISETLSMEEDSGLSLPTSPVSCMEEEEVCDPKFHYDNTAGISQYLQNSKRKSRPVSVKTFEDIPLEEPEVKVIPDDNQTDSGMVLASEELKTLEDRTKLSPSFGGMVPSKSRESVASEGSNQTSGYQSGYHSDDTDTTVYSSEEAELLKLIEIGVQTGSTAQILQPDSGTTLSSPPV

IC50 [1]	IC50 [2]	IC50 (Insulin receptor)	IC50 [3]	SMILES	Activity (NCI60)	GI50 (IGROV-1)	GI50 (CAKI-1)	GI50 (UACC-257)
0.028 µM	0.75 µM	> 100 µM	–	COc1ccc2c(c1)NC(=O)Cc1cnc(Nc3ccc(O)cc3)nc1-2	Active	–	–	–
> 100 µM	> 100 µM	> 100 µM	–	COc1ccc2c(c1)NC(=O)Cc1cc3c(=O)[nH]c(=O)[nH]c3nc1-2	Active	–	–	–
0.19 µM	2.5 µM	> 100 µM	–	COc1ccc(Nc2ncc3c(n2)-c2cnccc2NC(=O)C3)cc1	Active	–	–	–
0.095 µM	47 µM	99 µM	–	COc1ccc(Nc2ncc3c(n2)-c2ccccc2NC(=O)C3)cc1	Active	0.41 µM	0.51 µM	61 µM
1.8 µM	17 µM	11 µM	–	COc1ccc2c(c1)NC(=O)Cc1cnc3cc(-c4ccccc4)nn3c1-2	Active	–	–	–
1.5 µM	> 100 µM	> 100 µM	–	COc1ccc(Nc2ncc3c(n2)-c2ncccc2NC(=O)C3)cc1	Active	–	–	–
1.2 µM	20 µM	> 100 µM	–	Cc1cc(O)ccc1Nc1ncc2c(n1)-c1ccccc1NC(=O)C2	Active	–	–	–
8.6 µM	> 100 µM	> 100 µM	–	COc1ccc2c(c1)NC(=O)Cc1cnc3ccnn3c1-2	Active	–	–	–
> 100 µM	> 100 µM	> 100 µM	–	Cn1c(=O)c2cc3c(nc2n(C)c1=O)-c1cnccc1NC(=O)C3	Active	–	–	–
> 100 µM	> 100 µM	> 100 µM	–	Cn1c(=O)c2cc3c(nc2n(C)c1=O)-c1ccccc1NC(=O)C3	Active	–	–	–
> 100 µM	> 100 µM	> 100 µM	–	O=C1Cc2cc3c(=O)[nH]c(=O)[nH]c3nc2-c2cnccc2N1	Active	–	–	–
> 100 µM	> 100 µM	> 100 µM	–	Cn1c(=O)c2cc3c(nc2n(C)c1=O)-c1ncccc1NC(=O)C3	Active	–	–	–
> 100 µM	> 100 µM	> 100 µM	–	COc1ccc2c(c1)NC(=O)Cc1cnc3ncnn3c1-2	Active	–	–	–
0.015 µM	0.84 µM	> 100 µM	–	COc1ccc2c(c1)NC(=O)Cc1cnc(Nc3cccc(O)c3)nc1-2	Active	–	–	–
> 100 µM	> 100 µM	> 100 µM	–	O=C1Cc2cc3c(=O)[nH]c(=O)[nH]c3nc2-c2ccccc2N1	Active	–	–	–
> 100 µM	> 100 µM	> 100 µM	–	COc1ccc2c(c1)NC(=O)Cc1cc3c(=O)n(C)c(=O)n(C)c3nc1-2	Active	–	–	–
66 µM	> 100 µM	> 100 µM	–	O=C1Cc2cc3c(=O)[nH]c(=O)[nH]c3nc2-c2ncccc2N1	Active	–	–	–

More lines, now with the values behind:

SMILES	IC50 [1]	IC50 [2]	IC50 (Insulin receptor)	IC50 [3]	Activity (NCI60)	GI50 (IGROV-1)	GI50 (CAKI-1)	GI50 (UACC-257)
Cc1ccc(Nc2ncc3c(n2)-c2ccccc2NC(=O)C3)cc1	0.19 µM	> 100 µM	> 100 µM	–	Active	–	–	–
COc1ccc(Nc2ncc3c(n2)-c2ccc(OC)cc2NC(=O)C3)cc1	0.05 µM	0.35 µM	> 100 µM	–	Active	–	–	–
O=C1Cc2cnc(Nc3ccc(Cl)cc3)nc2-c2ccccc2N1	0.19 µM	> 100 µM	> 100 µM	–	Active	–	–	–
O=C1Cc2cnc(Nc3ccccc3O)nc2-c2ccccc2N1	0.53 µM	14 µM	> 100 µM	–	Active	–	–	–
CCOc1ccc(Nc2ncc3c(n2)-c2ncccc2NC(=O)C3)cc1	2 µM	> 100 µM	> 100 µM	–	Active	–	–	–
O=C1Cc2cnc(Nc3ccccc3)nc2-c2ccccc2N1	0.14 µM	> 100 µM	> 100 µM	–	Active	–	–	–
O=C1Cc2cnc3ccnn3c2-c2ccccc2N1	12 µM	> 100 µM	> 100 µM	–	Active	–	–	–
O=C1Cc2cnc3cc(-c4ccccc4)nn3c2-c2ccccc2N1	0.63 µM	> 100 µM	> 100 µM	–	Active	–	–	–
O=C1Cc2cnc(Nc3cccc(O)c3)nc2-c2cnccc2N1	0.14 µM	2.3 µM	> 100 µM	–	Active	–	–	–
O=C1Cc2cnc(Nc3ccccc3Br)nc2-c2ccccc2N1	57 µM	> 100 µM	> 100 µM	–	Active	–	–	–
O=C1Cc2cnc3cc(-c4ccccc4)nn3c2-c2cnccc2N1	2 µM	> 100 µM	> 100 µM	–	Active	–	–	–
O=C1Cc2cnc(Nc3ccc(O)c(Cl)c3)nc2-c2ncccc2N1	0.67 µM	> 100 µM	> 100 µM	–	Active	–	–	–
O=C1Cc2cnc3ccnn3c2-c2ncccc2N1	87 µM	> 100 µM	> 100 µM	–	Active	–	–	–
O=C1Cc2cnc3ncnn3c2-c2ncccc2N1	> 100 µM	> 100 µM	> 100 µM	–	Active	–	–	–
O=C1Cc2cnc(Nc3cccc(O)c3)nc2-c2ccccc2N1	0.051 µM	19 µM	> 100 µM	1.6 µM	Active	–	–	–
O=C1Cc2cnc(Nc3ccc(O)cc3)nc2-c2ncccc2N1	2.7 µM	55 µM	> 100 µM	–	Active	–	–	–
O=C1Cc2cnc(Nc3ccc(O)c(Cl)c3)nc2-c2ccccc2N1	0.035 µM	9.3 µM	84 µM	9.6 µM	Active	–	4.7 µM	39 µM
COc1ccc2c(c1)NC(=O)Cc1cnc(Nc3ccc(OC)c(O)c3)nc1-2	0.018 µM	0.14 µM	> 100 µM	–	Active	–	–	–
O=C1Cc2cnc(Nc3ccccc3Cl)nc2-c2ccccc2N1	6.1 µM	73 µM	> 100 µM	–	Active	–	–	–
O=C1Cc2cnc(Nc3ccc(Br)cc3)nc2-c2ccccc2N1	0.29 µM	> 100 µM	> 100 µM	–	Active	–	–	–
O=C1Cc2cnc(Nc3ccc(I)cc3)nc2-c2ccccc2N1	0.4 µM	15 µM	> 100 µM	–	Active	–	–	–
O=C1Cc2cnc(Nc3ccc(O)cc3)nc2-c2cnccc2N1	0.13 µM	2.6 µM	> 100 µM	–	Active	–	–	–
O=C1Cc2cnc(Nc3cccc(O)c3)nc2-c2ncccc2N1	2.6 µM	> 100 µM	> 100 µM	–	Active	–	–	–
O=C1Cc2cnc3cc(-c4ccccc4)nn3c2-c2ncccc2N1	16 µM	> 100 µM	> 100 µM	–	Active	–	–	–
O=C1Cc2cnc(Nc3ccc([N+](=O)[O-])cc3)nc2-c2ccccc2N1	0.33 µM	> 100 µM	22 µM	–	Active	–	–	–
O=C1Cc2c([nH]c3ccc(Br)cc23)-c2ccccc2N1	–	–	–	–	Active	–	–	–

From ChEMBL document CHEMBL1157616, “Identification of 2-anilino-9-methoxy-5,7-dihydro-6H-pyrimido[5,4-d][1]benzazepin-6-ones as dual PLK1/VEGF-R2 kinase inhibitor chemotypes by structure-based lead generation” (J Med Chem, 2010)
